Measured values reported in PMC2582604 (Nucleic Acids Research, 2008).

Tests used:
HeLa pLuc705 cells [1] = assay: Energy dependence of uptake; assay type: cell-based; details: 1 µM conjugate, 30 min pre-incubation, 1 h incubation, luciferase read-out
Summary of the method: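 Cells pre-incubated 30 min in OptiMEM at either 37°C or 4°C. Conjugate was then added at 1 μM final and incubation continued 1 h. Read-out was luciferase in lysates, normalised to BCA protein, as in the splicing redirection assay.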

Serum stability assay = assay type: in vitro ADME, mouse; details: 37°C
Summary of the method: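 Conjugate (20 μM) incubated at 37°C in PBS with 20% mouse serum (from clotted blood of female Balb/c mice, cleared by 3 × 30 min centrifugation at 4°C). Aliquots at 0, 15, 30, 60 and 120 min were quenched in 10% dichloroacetic acid in H2O/CH3CN (50/50) and held at –20°C. Supernatant after protein pelleting was analysed by MALDI-TOF MS; cleavage sites were assigned from fragment masses, semi-quantitatively.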

HeLa pLuc705 cells [2] = assay: HeLa pLuc705 splicing redirection, luciferase upregulation; assay type: cell-based
Summary of the method: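 HeLa pLuc705 cells were seeded at 1.75 × 10^5/well and grown overnight. Test compound was added for 4 h in OptiMEM without transfection agent, then diluted with DMEM/10% FBS for a further 20 h. Cells were washed in ice-cold PBS and lysed. Luminescence was normalised to BCA protein (550 nm) and expressed as RLU/µg protein or fold over background. Triplicates averaged.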

HeLa pLuc705 cells [3] = assay: Endocytosis inhibitor study, luciferase read-out; assay type: cell-based; details: 1 μM conjugate
Summary of the method: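 HeLa pLuc705 cells pre-incubated 30 min in OptiMEM at 37°C with inhibitor: chlorpromazine 30 μM or K+ depletion (clathrin), nystatin 50 μM or filipin-III 5 μg ml–1 (caveolae), methyl-β-cyclodextrin 2.5 mM or EIPA 1 mM (macropinocytosis). Inhibitor levels and timings were set to spare protein synthesis. Conjugate then added to 1 μM final for 30 min. Luciferase read as in the splicing assay.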

[4] = tested on: aberrant β-globin intron 705 site in HeLa pLuc705 cells; assay: HeLa pLuc705 splicing redirection, RT-PCR analysis; assay type: cell-based; details: RT-PCR assay
Summary of the method: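 HeLa pLuc705 cells were treated with increasing conjugate concentrations as in the luciferase assay (4 h OptiMEM, then 20 h with added serum medium). Total RNA was extracted from the leftover lysate after luciferase and protein measurement. RT-PCR products were separated on 2% agarose and gels scanned to quantify aberrant versus correctly spliced RNA. EC50 of splicing redirection was taken from the dose series.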

[5] = tested on: dystrophin pre-mRNA exon 23 in mdx myoblasts; assay: Exon skipping after electroporation into mdx myoblasts; assay type: cell-based, mouse; details: 0.5 nmol electroporated into mdx myoblasts, 24 h, nested RT-PCR
Summary of the method: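 H2K mdx myoblasts (undifferentiated) were grown 2 days at 33°C, 10% CO2, in 20% FBS/DMEM with interferon γ, then trypsinised. 1.5 × 10^6 cells/100 µl Nucleofector Solution V were pulsed with 0.5 nmol PNA, conjugate or sense control PNA (program T-020). Cells rested 10 min at room temperature in OptiMEM, then cultured 24 h on gelatin at 33°C. Total RNA underwent one-step RT-PCR then nested PCR; 2% agarose gel.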

(R-Ahx-R)3IHILFQNdRRMKWHKBC [Pip2b–PNA705]
uptake mechanism from splicing redirection activity at 37°C and 4°C (HeLa pLuc705 cells [1]): energy-dependent uptake mechanism
stability to serum proteolysis (Serum stability assay; 20 μM conjugate, PBS with 20% mouse serum, 1 h, MALDI-TOF MS): predominantly stable for 1 h
activity compared to RXR4–PNA705 (HeLa pLuc705 cells [2]; HeLa pLuc705, absence of transfection or permeabilization agent): 3- to 4 fold
effect of EIPA on luciferase expression (HeLa pLuc705 cells [3]; EIPA 1 mM (macropinocytosis)): no effect
inhibitory effect of fillipin-III on luciferase expression (HeLa pLuc705 cells [3]; fillipin-III 5 μg ml–1 (caveolae)): 36%
effect of methyl-β-cyclodextrin on luciferase expression (HeLa pLuc705 cells [3]; methyl-β-cyclodextrin 2.5 mM (macropinocytosis)): increased luciferase expression
inhibitory effect of nystatin on luciferase expression (HeLa pLuc705 cells [3]; nystatin 50 μM (caveolae)): 12%

(R-Ahx-R)3IdKILFQNdRRMKWHKBC [Pip2a–PNA705]
uptake mechanism from splicing redirection activity at 37°C and 4°C (HeLa pLuc705 cells [1]): energy-dependent uptake mechanism

(RXR)3-IKILFQN-R|RMKWKKC [Pip1–PNA705]
uptake mechanism from splicing redirection activity at 37°C and 4°C (HeLa pLuc705 cells [1]): energy-dependent uptake mechanism
time to full cleavage in 20% mouse serum (Serum stability assay; 20 μM conjugate, PBS with 20% mouse serum, MALDI-TOF MS): ≤ 1 h
major serum proteolytic cleavage site (Serum stability assay; 20% mouse serum, fragment masses by MALDI-TOF MS): between amino acids R17 and R18
EC50 improvement relative to R6Pen–PNA [4]: about 2 fold
fold increase in luminescence compared to R6Pen–PNA705 (HeLa pLuc705 cells [2]; at similar concentrations, HeLa pLuc705 luciferase assay): two to three times

sense control PNA: sense 20-mer PNA control sequence AGGTAAGCCGAGGTTTGGCC (all peptide nucleic acid (PNA))
exon skipping after electroporation [5]: no exon skipping
